Results published in ChEMBL document CHEMBL1629431, “Synthesis and antitumor activity of some 2, 3-disubstituted quinazolin-4(3H)-ones and 4, 6- disubstituted- 1, 2, 3, 4-tetrahydroquinazolin-2H-ones” (2010).

Experiments:
Assay type in all cases: functional
CCRF-CEM = assay: Growth inhibition of human CCRF-CEM cells at 10 uM after 48 hrs by coulter counter method; conditions: read-out: GI
Summary of the method: (§1)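 Single high-dose NCI 60-cell-line panel screen across nine tumor subpanels. Test solutions (0.2 mL) were added in duplicate to wells holding 1.8 mL of culture at 6 × 10⁴ cells/mL. Controls got PBS and DMSO at identical dilutions. Incubation was 48 h at 37 °C in humidified 5% CO₂. Cells were diluted 10-fold in saline, Coulter-counted and dilution-corrected. Results were expressed as percent growth inhibition versus control.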

HL-60(TB) = assay: Growth inhibition of human HL-60(TB) cells at 10 uM after 48 hrs by coulter counter method; conditions: HL-60, 48 h, read-out: GI
Summary of the method: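 Part of the NCI 60-cell-line single-high-dose panel. Cells were seeded at 6 × 10⁴ cells/mL with test solution in duplicate wells, alongside PBS/DMSO controls at identical dilutions. Plates were held 48 h at 37 °C in a humidified 5% CO₂ incubator. Cells were then diluted 10-fold in saline and counted by Coulter counter, with counts corrected for dilution. Results are percent growth of treated cells, reported as GI %.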

K562 = assay: Growth inhibition of human K562 cells at 10 uM after 48 hrs by coulter counter method; conditions: K562, 48 h, read-out: GI; summary of the method: as §1
MOLT-4 = assay: Growth inhibition of human MOLT4 cells at 10 uM after 48 hrs by coulter counter method; conditions: MOLT-4, 48 h, read-out: GI; summary of the method: as §1
SR = assay: Growth inhibition of human SR cells at 10 uM after 48 hrs by coulter counter method; conditions: read-out: GI; summary of the method: as §1
A549 = assay: Growth inhibition of human A549 cells at 10 uM after 48 hrs by coulter counter method; conditions: A549, 48 h, read-out: GI; summary of the method: as §1
HOP-92 = assay: Growth inhibition of human HOP92 cells at 10 uM after 48 hrs by coulter counter method; conditions: HOP-92, 48 h, read-out: GI; summary of the method: as §1
NCI-H226 = assay: Growth inhibition of human NCI-H226 cells at 10 uM after 48 hrs by coulter counter method; conditions: NCI-H226, 48 h, read-out: GI; summary of the method: as §1
NCI-H23 = assay: Growth inhibition of human NCI-H23 cells at 10 uM after 48 hrs by coulter counter method; conditions: NCI-H23, 48 h, read-out: GI; summary of the method: as §1
NCI-H522 = assay: Growth inhibition of human NCI-H522 cells at 10 uM after 48 hrs by coulter counter method; conditions: NCI-H522, 48 h, read-out: GI; summary of the method: as §1
COLO 205 = assay: Growth inhibition of human COLO205 cells at 10 uM after 48 hrs by coulter counter method; conditions: COLO 205, 48 h, read-out: GI; summary of the method: as §1
HCT-116 = assay: Growth inhibition of human HCT116 cells at 10 uM after 48 hrs by coulter counter method; conditions: HCT-116, 48 h, read-out: GI; summary of the method: as §1
HT-29 = assay: Growth inhibition of human HT-29 cells at 10 uM after 48 hrs by coulter counter method; conditions: HT-29, 48 h, read-out: GI; summary of the method: as §1
KM12 = assay: Growth inhibition of human KM12 cells at 10 uM after 48 hrs by coulter counter method; conditions: KM12, 48 h, read-out: GI; summary of the method: as §1
SF-268 = assay: Growth inhibition of human SF268 cells at 10 uM after 48 hrs by coulter counter method; conditions: SF-268, 48 h, read-out: GI; summary of the method: as §1
SF-539 = assay: Growth inhibition of human SF539 cells at 10 uM after 48 hrs by coulter counter method; conditions: SF-539, 48 h, read-out: GI; summary of the method: as §1
SNB-75 = assay: Growth inhibition of human SNB75 cells at 10 uM after 48 hrs by coulter counter method; conditions: SNB-75, 48 h, read-out: GI; summary of the method: as §1
U-251 = assay: Growth inhibition of human U251 cells at 10 uM after 48 hrs by coulter counter method; conditions: U-251, 48 h, read-out: GI; summary of the method: as §1
M14 = assay: Growth inhibition of human M14 cells at 10 uM after 48 hrs by coulter counter method; conditions: M14, 48 h, read-out: GI; summary of the method: as §1
SK-MEL-2 = assay: Growth inhibition of human SK-MEL-2 cells at 10 uM after 48 hrs by coulter counter method; conditions: SK-MEL-2, 48 h, read-out: GI; summary of the method: as §1
SK-MEL-28 = assay: Growth inhibition of human SK-MEL-28 cells at 10 uM after 48 hrs by coulter counter method; conditions: SK-MEL-28, 48 h, read-out: GI; summary of the method: as §1
UACC-62 = assay: Growth inhibition of human UACC62 cells at 10 uM after 48 hrs by coulter counter method; conditions: UACC-62, 48 h, read-out: GI; summary of the method: as §1
IGROV-1 = assay: Growth inhibition of human IGROV1 cells at 10 uM after 48 hrs by coulter counter method; conditions: IGROV-1, 48 h, read-out: GI; summary of the method: as §1
OVCAR-4 = assay: Growth inhibition of human OVCAR4 cells at 10 uM after 48 hrs by coulter counter method; conditions: OVCAR-4, 48 h, read-out: GI; summary of the method: as §1
OVCAR-8 = assay: Growth inhibition of human OVCAR8 cells at 10 uM after 48 hrs by coulter counter method; conditions: OVCAR-8, 48 h, read-out: GI; summary of the method: as §1
SK-OV-3 = assay: Growth inhibition of human SKOV3 cells at 10 uM after 48 hrs by coulter counter method; conditions: SK-OV-3, 48 h, read-out: GI; summary of the method: as §1
786-0 = assay: Growth inhibition of human 786-0 cells at 10 uM after 48 hrs by coulter counter method; conditions: 786-0, 48 h, read-out: GI; summary of the method: as §1
CAKI-1 = assay: Growth inhibition of human Caki1 cells at 10 uM after 48 hrs by coulter counter method; conditions: CAKI-1, 48 h, read-out: GI; summary of the method: as §1
SN12C = assay: Growth inhibition of human SN12C cells at 10 uM after 48 hrs by coulter counter method; conditions: read-out: GI; summary of the method: as §1
UO-31 = assay: Growth inhibition of human UO31 cells at 10 uM after 48 hrs by coulter counter method; conditions: UO-31, 48 h, read-out: GI; summary of the method: as §1
PC-3 = assay: Growth inhibition of human PC3 cells at 10 uM after 48 hrs by coulter counter method; conditions: PC-3, 48 h, read-out: GI; summary of the method: as §1
MCF7 = assay: Growth inhibition of human MCF7 cells at 10 uM after 48 hrs by coulter counter method; conditions: MCF7, 48 h, read-out: GI; summary of the method: as §1
MDA-MB-231 = assay: Growth inhibition of human MDA-MB-231 cells at 10 uM after 48 hrs by coulter counter method; conditions: MDA-MB-231, 48 h, read-out: GI; summary of the method: as §1
[1] = Growth inhibition of human Hs 578T cells at 10 uM after 48 hrs by coulter counter method; conditions: read-out: GI; summary of the method: as §1
BT-549 = assay: Growth inhibition of human BT549 cells at 10 uM after 48 hrs by coulter counter method; conditions: BT-549, 48 h, read-out: GI; summary of the method: as §1
T47D = assay: Growth inhibition of human T47D cells at 10 uM after 48 hrs by coulter counter method; conditions: read-out: GI; summary of the method: as §1
MDA-MB-468 = assay: Growth inhibition of human MDA-MB-468 cells at 10 uM after 48 hrs by coulter counter method; conditions: MDA-MB-468, 48 h, read-out: GI; summary of the method: as §1

Structure (SMILES)	inhibition of growth at 10 µM (CCRF-CEM) [%]	inhibition of growth at 10 µM (HL-60(TB)) [%]	inhibition of growth at 10 µM (K562) [%]	inhibition of growth at 10 µM (MOLT-4) [%]	inhibition of growth at 10 µM (SR) [%]	inhibition of growth at 10 µM (A549) [%]	inhibition of growth at 10 µM (HOP-92) [%]	inhibition of growth at 10 µM (NCI-H226) [%]	inhibition of growth at 10 µM (NCI-H23) [%]	inhibition of growth at 10 µM (NCI-H522) [%]	inhibition of growth at 10 µM (COLO 205) [%]	inhibition of growth at 10 µM (HCT-116) [%]	inhibition of growth at 10 µM (HT-29) [%]	inhibition of growth at 10 µM (KM12) [%]	inhibition of growth at 10 µM (SF-268) [%]	inhibition of growth at 10 µM (SF-539) [%]	inhibition of growth at 10 µM (SNB-75) [%]	inhibition of growth at 10 µM (U-251) [%]	inhibition of growth at 10 µM (M14) [%]	inhibition of growth at 10 µM (SK-MEL-2) [%]	other results
COc1ccc(C2NC(=O)Nc3ccc(C(=O)Nc4ccccn4)cc32)cc1 (centres undefined)	30	30	30	30	30	30	30	30	30	30	30	30	30	30	30	30	30	30	30	30	inhibition of growth at 10 µM (SK-MEL-28): 30%; inhibition of growth at 10 µM (UACC-62): 30%; inhibition of growth at 10 µM (IGROV-1): 30%; inhibition of growth at 10 µM (OVCAR-4): 30%; inhibition of growth at 10 µM (OVCAR-8): 30%; inhibition of growth at 10 µM (SK-OV-3): 30%; inhibition of growth at 10 µM (786-0): 30%; inhibition of growth at 10 µM (CAKI-1): 30%; inhibition of growth at 10 µM (SN12C): 30%; inhibition of growth at 10 µM (UO-31): 34.3%; inhibition of growth at 10 µM (PC-3): 30%; inhibition of growth at 10 µM (MCF7): 30%; inhibition of growth at 10 µM (MDA-MB-231): 30%; inhibition of growth at 10 µM [1]: 30%; inhibition of growth at 10 µM (BT-549): 30%; inhibition of growth at 10 µM (T47D): 37.6%; inhibition of growth at 10 µM (MDA-MB-468): 30%
O=c1c2ccccc2nc(Nc2cc(O)nc(S)n2)n1-c1ccc(Cl)cc1	30	30	36.5	30.8	36.4	30	30	30	30	30	30	30	30	30	30	30	30	30	30	30	inhibition of growth at 10 µM (SK-MEL-28): 30%; inhibition of growth at 10 µM (UACC-62): 30%; inhibition of growth at 10 µM (IGROV-1): 30%; inhibition of growth at 10 µM (OVCAR-4): 30%; inhibition of growth at 10 µM (OVCAR-8): 30%; inhibition of growth at 10 µM (SK-OV-3): 30%; inhibition of growth at 10 µM (786-0): 30%; inhibition of growth at 10 µM (CAKI-1): 30%; inhibition of growth at 10 µM (SN12C): 30%; inhibition of growth at 10 µM (UO-31): 30%; inhibition of growth at 10 µM (PC-3): 30%; inhibition of growth at 10 µM (MCF7): 30%; inhibition of growth at 10 µM (MDA-MB-231): 30%; inhibition of growth at 10 µM [1]: 30%; inhibition of growth at 10 µM (BT-549): 30%; inhibition of growth at 10 µM (T47D): 30%; inhibition of growth at 10 µM (MDA-MB-468): 30%
